Laboratory results published in ChEMBL document CHEMBL1765076, “17,20-Lyase inhibitors. Part 3: Design, synthesis, and structure-activity relationships of biphenylylmethylimidazole derivatives as novel 17,20-lyase inhibitors” (Bioorg Med Chem, 2011).

Experiments:
[1] = target: T1, Steroid 17-alpha-hydroxylase/17,20 lyase (Rattus norvegicus, UniProt P11715); experiment: Inhibition of 17,20 lyase activity in Sprague-Dawley rat testicular microsomes; parameters: species or system Testis
T1 sequence (P11715 whole entry): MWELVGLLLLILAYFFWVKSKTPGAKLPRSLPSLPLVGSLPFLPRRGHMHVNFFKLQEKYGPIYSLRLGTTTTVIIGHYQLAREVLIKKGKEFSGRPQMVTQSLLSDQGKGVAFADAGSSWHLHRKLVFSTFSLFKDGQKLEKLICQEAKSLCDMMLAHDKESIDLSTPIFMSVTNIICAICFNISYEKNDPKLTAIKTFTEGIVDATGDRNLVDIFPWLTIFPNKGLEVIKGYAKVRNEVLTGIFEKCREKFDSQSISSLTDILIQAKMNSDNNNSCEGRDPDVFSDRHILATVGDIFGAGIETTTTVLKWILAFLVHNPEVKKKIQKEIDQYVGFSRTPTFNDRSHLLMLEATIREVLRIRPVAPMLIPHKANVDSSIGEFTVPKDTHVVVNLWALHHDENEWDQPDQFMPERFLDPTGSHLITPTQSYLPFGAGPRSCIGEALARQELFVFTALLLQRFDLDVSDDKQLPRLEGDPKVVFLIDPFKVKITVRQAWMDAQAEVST
Procedure, shortened: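 Testicular microsomes came from 13-week-old male SD rats, prepared by homogenisation and centrifugation. Reactions contained 75 mM phosphate (pH 7.4), 7 µg microsomal protein, 10 nM [1,2-3H]-17α-hydroxyprogesterone, 5 mM NADPH and 1–1000 nM compound (final concentrations; DMF stocks diluted in water). Incubation was 15 min at 37 °C, stopped with ethyl acetate. IC50 is the concentration halving product formation.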

[2] = target: Cytochrome P450 3A4 (Homo sapiens, UniProt P08684); experiment: Inhibition of human CYP3A4 after 30 mins; assay type: ADME
Chain of Cytochrome P450 3A4 (P08684 whole entry): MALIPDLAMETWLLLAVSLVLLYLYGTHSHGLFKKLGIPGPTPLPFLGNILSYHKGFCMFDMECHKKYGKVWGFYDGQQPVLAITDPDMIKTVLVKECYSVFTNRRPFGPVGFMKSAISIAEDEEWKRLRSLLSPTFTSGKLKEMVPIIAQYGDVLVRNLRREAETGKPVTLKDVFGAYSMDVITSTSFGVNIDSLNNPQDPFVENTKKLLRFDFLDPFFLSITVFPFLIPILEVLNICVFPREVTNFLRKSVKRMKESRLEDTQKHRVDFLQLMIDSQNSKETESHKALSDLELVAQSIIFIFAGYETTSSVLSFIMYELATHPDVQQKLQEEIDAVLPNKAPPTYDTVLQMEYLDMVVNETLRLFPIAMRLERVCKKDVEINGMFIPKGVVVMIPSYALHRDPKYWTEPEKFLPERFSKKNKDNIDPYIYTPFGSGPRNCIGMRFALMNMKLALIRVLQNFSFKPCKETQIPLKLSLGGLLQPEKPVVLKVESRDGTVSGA

[3] = target: T2, Steroid 17-alpha-hydroxylase/17,20 lyase (Homo sapiens, UniProt P05093); experiment: Inhibition of human 17,20 lyase activity
T2 sequence (P05093 whole entry): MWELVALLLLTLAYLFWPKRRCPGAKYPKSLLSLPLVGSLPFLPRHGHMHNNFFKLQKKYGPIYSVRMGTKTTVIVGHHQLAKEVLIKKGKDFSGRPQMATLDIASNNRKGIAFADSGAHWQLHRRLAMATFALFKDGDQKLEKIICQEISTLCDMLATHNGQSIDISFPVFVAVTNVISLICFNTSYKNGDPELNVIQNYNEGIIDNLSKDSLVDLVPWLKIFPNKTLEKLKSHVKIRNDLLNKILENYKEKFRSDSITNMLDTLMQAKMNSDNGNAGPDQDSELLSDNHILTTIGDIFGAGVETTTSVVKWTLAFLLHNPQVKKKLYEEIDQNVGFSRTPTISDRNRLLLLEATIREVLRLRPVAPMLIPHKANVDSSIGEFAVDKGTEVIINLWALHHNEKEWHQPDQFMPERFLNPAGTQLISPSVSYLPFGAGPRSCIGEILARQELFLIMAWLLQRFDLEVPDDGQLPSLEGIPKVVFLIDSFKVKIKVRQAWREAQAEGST

[4] = species on record: Homo sapiens; experiment: Ratio of IC50 for human CYP3A4 to IC50 for human 17,20-lyase
[5] = tested on: Cynomolgus monkey; experiment: Antiandrogenic activity in cynomolgus monkey assessed as serum testosterone level at 3 mg/kg, po after 2 hrs (reference value: 110 +/- 29%); assay type: functional, Macaca fascicularis
[6] = tested on: Cynomolgus monkey; experiment: Antiandrogenic activity in cynomolgus monkey assessed as serum testosterone level at 3 mg/kg, po after 5 hrs (reference value: 98 +/- 33%); assay type: functional, Macaca fascicularis
[7] = tested on: Cynomolgus monkey; experiment: Antiandrogenic activity in cynomolgus monkey assessed as serum DHEA level at 3 mg/kg, po after 2 hrs (reference value: 116 +/- 95%); assay type: functional, Macaca fascicularis
[8] = tested on: Cynomolgus monkey; experiment: Antiandrogenic activity in cynomolgus monkey assessed as serum DHEA level at 3 mg/kg, po after 5 hrs (reference value: 148 +/- 53%); assay type: functional, Macaca fascicularis

| SMILES | IC50 [1] | IC50 [2] | IC50 [3] | Ratio IC50 [4] | Activity [5] | Activity [6] | Activity [7] | Activity [8] |
| --- | --- | --- | --- | --- | --- | --- | --- | --- |
| CCC(O)(c1ccc(-c2cccc(NC(C)=O)c2)cc1)c1c[nH]cn1 (racemic) | 25 nM | > 10000 nM | 40 nM |  |  |  |  |  |
| COc1ccc(-c2cccc(C(O)(c3c[nH]cn3)C(C)C)c2)cc1 (racemic) |  | 2000 nM | 130 nM | 15 |  |  |  |  |
| CC(=O)Nc1cccc(-c2ccc(C(O)c3cnc[nH]3)cc2)c1 (racemic) | 320 nM | > 10000 nM | 77 nM |  |  |  |  |  |
| CC(C)C(O)(c1ccc(-c2ccccn2)cc1)c1c[nH]cn1 (racemic) | 210 nM | 5200 nM | 150 nM |  |  |  |  |  |
| CC(=O)Nc1cccc(-c2ccc([C@](O)(c3c[nH]cn3)C(C)C)cc2)c1 | 14 nM |  | 26 nM |  | 52% | 23% | 23% | 13% |
| CC(=O)Nc1cccc(-c2ccc(C(C)(O)c3c[nH]cn3)cc2)c1 (racemic) | 62 nM | > 10000 nM | 38 nM |  |  |  |  |  |
| CC[C@](O)(c1ccc(-c2cccc(NC(C)=O)c2)cc1)c1c[nH]cn1 | 19 nM | > 10000 nM | 22 nM | > 300 |  |  |  |  |
| CC(=O)Nc1cccc(-c2ccc([C@@](O)(c3cnc[nH]3)C(C)C)cc2)n1 | > 1000 nM | > 10000 nM | 92 nM |  |  |  |  |  |
| CC(=O)Nc1cccc(-c2ccc(C(O)(c3c[nH]cn3)C(C)C)cc2)n1 (racemic) | 53 nM | > 10000 nM | 36 nM |  |  |  |  |  |
| CC(=O)Nc1cccc(-c2ccc([C@](O)(c3cnc[nH]3)C(C)C)cc2)n1 | 33 nM | > 10000 nM | 26 nM |  |  |  |  |  |
| CC(C)C(O)(c1ccc(-c2ccc(Cl)cc2)cc1)c1c[nH]cn1 (racemic) | 29 nM | 7600 nM | 28 nM | 271 |  |  |  |  |
| CC(=O)Nc1cccc(-c2ccc(C(O)(c3c[nH]cn3)C3CC3)cc2)c1 (racemic) | 81 nM | 5500 nM | 45 nM |  |  |  |  |  |
| CC(=O)Nc1cccc(-c2ccc([C@@](O)(c3c[nH]cn3)C(C)C)cc2)c1 | 770 nM |  | 340 nM |  |  |  |  |  |
| CNC(=O)Nc1cccc(-c2ccc(C(O)(c3c[nH]cn3)C(C)C)cc2)c1 (racemic) | 24 nM | 5500 nM | 21 nM |  |  |  |  |  |
| COc1ccc(-c2ccc(C(O)(c3c[nH]cn3)C(C)C)cc2)cc1 (racemic) | 120 nM | 4900 nM | 54 nM | 91 |  |  |  |  |
| CNS(=O)(=O)c1cccc(-c2ccc(C(O)(c3cnc[nH]3)C(C)C)cc2)c1 (racemic) | 71 nM | 3300 nM | 160 nM |  |  |  |  |  |
| CC[C@@](O)(c1ccc(-c2cccc(NC(C)=O)c2)cc1)c1c[nH]cn1 | 450 nM | > 10000 nM | 240 nM |  |  |  |  |  |
| CC(C)C(O)(c1cccc(-c2ccc(Cl)cc2)c1)c1c[nH]cn1 (racemic) | 19 nM | 2400 nM | 49 nM | 49 |  |  |  |  |
| CC(C)C(O)(c1cccc(-c2ccc(F)cc2)c1)c1c[nH]cn1 (racemic) |  | 2100 nM | 19 nM | 111 |  |  |  |  |
| CC(C)C(O)(c1ccc(-c2ccc(F)cc2)cc1)c1c[nH]cn1 (racemic) |  | 5300 nM | 27 nM | 196 |  |  |  |  |
| CC(=O)Nc1ccc(-c2ccc(C(O)(c3c[nH]cn3)C(C)C)cc2)cc1 (racemic) | 24 nM | 1000 nM | 120 nM |  |  |  |  |  |
| CC(=O)Nc1cccc(-c2ccc(C(O)(c3c[nH]cn3)C(C)C)cc2)c1 (racemic) | 17 nM |  | 24 nM |  |  |  |  |  |
| CC(=O)Nc1cccc(-c2ccc([C@](O)(c3c[nH]cn3)C(C)C)cc2)n1 |  |  |  | > 300 |  |  |  |  |
| CC(C)C(O)(c1ccc(-c2ccccc2)cc1)c1c[nH]cn1 (racemic) | 33 nM | 3700 nM | 33 nM | 112 |  |  |  |  |
| CNC(=O)c1cccc(-c2ccc(C(O)(c3c[nH]cn3)C(C)C)cc2)c1 (racemic) | 49 nM | 8100 nM | 44 nM |  |  |  |  |  |
| COc1ccc2cc(C(O)(c3c[nH]cn3)C(C)C)ccc2c1 (racemic) |  | < 1000 nM |  |  |  |  |  |  |
